From ChEMBL document CHEMBL1138870, “In vitro and in vivo efficacy and in vitro metabolism of 1-phenyl-3-aryl-2-propen-1-ones against Plasmodium falciparum” (Bioorg Med Chem Lett, 2006)
Activity calls are given as the source filed them. The rule behind the calls is not given here.

Experiments:
[1] = system: Plasmodium falciparum; test: Antimalarial activity against Plasmodium falciparum D6; format: functional, organism-based
Outline: (§1)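 Cultured P. falciparum parasites were exposed to compound, and inhibition of [³H]hypoxanthine uptake was measured to give the IC50. Values come from a single experiment.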

[2] = system: Plasmodium falciparum; test: Antimalarial activity against Plasmodium falciparum W2; format: functional, organism-based; outline: as §1
[3] = system: Plasmodium falciparum; test: Resistance index, IC50 of Plasmodium falciparum W2/IC50 Plasmodium falciparum D6; format: ADME, organism-based; details: in vitro
Outline: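 Ratio of IC50 against P. falciparum W2 to IC50 against strain D6. Each IC50 comes from in vitro inhibition of [3H]hypoxanthine uptake by the parasites, with values from a single experiment.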

[4] = Metabolic stability in mouse liver microsomes; format: ADME, Microsome
[5] = system: Mus musculus; test: Effect on survival of mice (Mus musculus) infected with Plasmodium berghei at 640 mg/kg, perorally; format: functional, organism-based; parameters: dose 640 mg/kg
Outline: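 Mice were inoculated intraperitoneally on day 0 with 1.0 × 10⁶ P. berghei P-line-infected red cells. Compound was dissolved in DMSO, diluted with 0.5% hydroxyethylcellulose and 0.1% Tween, and given orally once daily on days 3–7 at 640 mg/kg/dose. Survival of five treated mice was compared with five untreated infected controls.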

Compound | IC50 [1] | IC50 [2] | Ratio IC50 [3] | half-life [4] | Activity [5]
COc1ccc(OC)c(C(=O)/C=C/c2cnc3ccccc3c2)c1 | 2 µM | 2.7 µM | 1.4 | – | –
COc1ccc(C(=O)/C=C/c2ccnc3ccccc23)cc1Cl | 1.8 µM | 0.95 µM | 0.53 | – | –
COc1ccc(OC)c(C(=O)/C=C/c2cccc3ccccc23)c1 | 2.9 µM | 2.8 µM | 0.97 | – | –
COc1cc(C(=O)/C=C/c2cccc3ccccc23)cc(OC)c1OC | 5.2 µM | 4.8 µM | 0.92 | – | –
COc1ccc(C(=O)/C=C/c2ccnc3ccccc23)cc1F | 0.93 µM | 3.2 µM | 3.4 | 30.6 min | inactive
COc1ccc(C(=O)/C=C/c2cnc3ccccc3c2)cc1F | 1.6 µM | 2.7 µM | 1.7 | – | –
COc1cccc(OC)c1C(=O)/C=C/c1ccc2ccccc2c1 | 3.4 µM | 3.3 µM | 0.97 | – | –
COc1cccc(OC)c1C(=O)/C=C/c1cnc2ccccc2c1 | 2.2 µM | 1.1 µM | 0.53 | – | –
COc1cc(C(=O)/C=C/c2ccc3ccccc3c2)cc(OC)c1OC | 6.6 µM | 6 µM | 0.91 | – | –
O=C(/C=C/c1cnc2ccccc2c1)c1cc(F)ccc1F | 5.6 µM | 7.8 µM | 1.4 | – | –
COc1ccc(C(=O)/C=C/c2ccnc3ccccc23)c(OC)c1OC | 2.6 µM | > 14 µM | – | – | –
COc1cc(OC)cc(C(=O)/C=C/c2cccc3ccccc23)c1 | 4.5 µM | 4.3 µM | 0.96 | – | –
COc1ccc(C(=O)/C=C/c2ccc3ccccc3n2)c(OC)c1OC | 2.9 µM | 3.3 µM | 1.1 | – | –
COc1ccc(OC)c(C(=O)/C=C/c2ccnc3ccccc23)c1 | 3 µM | 7.3 µM | 2.4 | – | –
COc1cc(C(=O)/C=C/c2cnc3ccccc3c2)cc(OC)c1OC | 21 µM | 14 µM | 0.67 | – | –
O=C(/C=C/c1ccnc2ccccc12)c1cc(F)ccc1F | 3.7 µM | 8.6 µM | 2.3 | – | –
COc1ccc(C(=O)/C=C/c2cccc3ccccc23)cc1 | 9.1 µM | 10 µM | 1.1 | – | –
COc1ccc(C(=O)/C=C/c2ccnc3ccccc23)cc1OC | 0.88 µM | 0.5 µM | 0.57 | 15.6 min | inactive
COc1ccc(C(=O)/C=C/c2cnc3ccccc3c2)c(F)c1 | 2.1 µM | 3.1 µM | 1.5 | – | –
COc1ccc(F)cc1C(=O)/C=C/c1ccnc2ccccc12 | 5.1 µM | 4.1 µM | 0.8 | – | –

Compound | IC50 [1] | IC50 [2] | Ratio IC50 [3] | half-life [4] | Activity [5]
COc1cc(OC)cc(C(=O)/C=C/c2ccc3ccccc3c2)c1 | 7.4 µM | 9.5 µM | 1.3 | – | –
COc1ccc(C(=O)/C=C/c2cccc3ccccc23)cc1OC | 5.2 µM | 5 µM | 0.96 | – | –
COc1ccc(C(=O)/C=C/c2ccnc3ccccc23)c(OC)c1 | 3 µM | 2 µM | 0.67 | – | –
O=C(/C=C/c1ccnc2ccccc12)c1ccc(Cl)c(Cl)c1 | 1.7 µM | 0.8 µM | 0.47 | – | inactive
COc1ccc(C(=O)/C=C/c2ccc3ccccc3n2)cc1 | 4.7 µM | > 17 µM | – | – | –
COc1ccc(Cl)cc1C(=O)/C=C/c1cnc2ccccc2c1 | 0.95 µM | 0.59 µM | 0.62 | – | –
COc1ccc(C(=O)/C=C/c2cccc3ccccc23)c(OC)c1OC | 4.3 µM | 5.8 µM | 1.3 | – | –
COc1cc(F)ccc1C(=O)/C=C/c1cnc2ccccc2c1 | 1.1 µM | 1.5 µM | 1.4 | – | –
O=C(/C=C/c1cnc2ccccc2c1)c1ccc(Cl)c(Cl)c1 | 3.1 µM | 12 µM | 3.9 | – | –
COc1cccc(OC)c1C(=O)/C=C/c1cccc2ccccc12 | 3.2 µM | 3.1 µM | 0.97 | – | –
COc1ccc(C(=O)/C=C/c2cnc3ccccc3c2)cc1 | 1.8 µM | 3.3 µM | 1.8 | – | –
O=C(/C=C/c1cnc2ccccc2c1)c1ccc(F)cc1F | 5 µM | 6.2 µM | 1.2 | – | –
COc1ccc(C(=O)/C=C/c2cnc3ccccc3c2)cc1OC | 3.4 µM | 2.2 µM | 0.65 | – | –
COc1ccc(C(=O)/C=C/c2cccc3ccccc23)c(OC)c1 | 4.9 µM | 4.6 µM | 0.94 | – | –
COc1ccc(F)cc1C(=O)/C=C/c1ccc2ccccc2n1 | 3.8 µM | 0.67 µM | 0.18 | – | –
CCN(CC)CCCC(C)Nc1ccnc2cc(Cl)ccc12 (stereo not drawn) | – | – | – | – | Active
COc1ccc(C(=O)/C=C/c2ccnc3ccccc23)cc1 | 5.4 µM | 10 µM | 1.9 | – | –
O=C(/C=C/c1cnc2ccccc2c1)c1ccc(Cl)cc1Cl | 7.9 µM | 6.3 µM | 0.8 | – | –
COc1ccc(C(=O)/C=C/c2ccc3ccccc3c2)cc1OC | 9.8 µM | 7.7 µM | 0.79 | – | –
COc1ccc(OC)c(C(=O)/C=C/c2ccc3ccccc3c2)c1 | 5.5 µM | 5 µM | 0.91 | – | –

Compound | IC50 [1] | IC50 [2] | Ratio IC50 [3] | half-life [4] | Activity [5]
COc1ccc(C(=O)/C=C/c2ccc3ccccc3c2)cc1 | > 17 µM | > 17 µM | – | – | –
O=C(/C=C/c1ccnc2ccccc12)c1cc(Cl)ccc1Cl | 0.19 µM | 0.23 µM | 1.2 | – | inactive
COc1ccc(C(=O)/C=C/c2ccc3ccccc3n2)c(OC)c1 | 2 µM | 1.2 µM | 0.6 | – | –
COc1cccc(OC)c1C(=O)/C=C/c1ccnc2ccccc12 | 13 µM | 5.7 µM | 0.44 | – | –
O=C(/C=C/c1cnc2ccccc2c1)c1cc(Cl)ccc1Cl | 0.62 µM | 1.7 µM | 2.7 | 24.6 min | inactive
O=C(/C=C/c1ccc2ccccc2n1)c1ccc(F)cc1F | 2.3 µM | 1.3 µM | 0.57 | – | –
COc1cc(F)ccc1C(=O)/C=C/c1ccnc2ccccc12 | 6 µM | 6.2 µM | 1 | – | –
O=C(/C=C/c1ccnc2ccccc12)c1ccc(F)c(F)c1 | 9.4 µM | 5.7 µM | 0.61 | – | –
O=C(/C=C/c1ccnc2ccccc12)c1ccc(Cl)cc1Cl | 6.2 µM | 18 µM | 2.9 | – | –
COc1ccc(C(=O)/C=C/c2ccc3ccccc3n2)cc1F | 1.3 µM | 5.3 µM | 4.1 | – | –
COc1ccc(C(=O)/C=C/c2ccc3ccccc3c2)c(OC)c1 | 8.7 µM | > 16 µM | – | – | –
COc1ccc(C(=O)/C=C/c2cnc3ccccc3c2)c(OC)c1 | 4.8 µM | 3.3 µM | 0.7 | – | –
COc1ccc(C(=O)/C=C/c2ccnc3ccccc23)c(F)c1 | 2.4 µM | 4.5 µM | 1.9 | – | –
COc1cc(OC)cc(C(=O)/C=C/c2cnc3ccccc3c2)c1 | 11 µM | 4.3 µM | 0.39 | – | –
O=C(/C=C/c1cnc2ccccc2c1)c1ccc(F)c(F)c1 | 8.5 µM | 5.8 µM | 0.68 | – | –
COc1ccc(C(=O)/C=C/c2cnc3ccccc3c2)c(OC)c1OC | 6.7 µM | 2.8 µM | 0.42 | – | –
COc1ccc(F)cc1C(=O)/C=C/c1cnc2ccccc2c1 | 0.46 µM | 1.1 µM | 2.4 | – | –
COc1ccc(C(=O)/C=C/c2cnc3ccccc3c2)cc1Cl | 2.3 µM | 1.6 µM | 0.7 | – | –
COc1ccc(C(=O)/C=C/c2ccc3ccccc3c2)c(OC)c1OC | > 14 µM | > 14 µM | – | – | –
